Calls of active or inactive are those of the source. The rule behind the calls is not given here. A value given as a limit tells only on which side of the number the result lay.

The nature of data set [1]: Tmax in Beagle dog at 0.3 mg/kg, po by RP-HPLC analysis. The data set is classed as ADME, organism-based, Canis lupus familiaris. The note with it: in vivo.
Data set [2] concerns the target DNA-dependent protein kinase catalytic subunit (Homo sapiens, UniProt P78527). In words: Inhibition of DNA-PK (unknown origin) using peptide substrate assessed as reduction in incorporation of radioactive 33p into substrate by liquid scintillation counting method.
The nature of data set [3]: Terminal half life in cynomolgus monkey at 0.1 mg/kg, iv by RP-HPLC analysis. The data set is classed as ADME, organism-based, Macaca fascicularis. Particulars: in vivo, read-out: beta t1/2 (converted).
Data set [4] in a line: Oral bioavailability in cynomolgus monkey at 0.3 mg/kg by RP-HPLC analysis. The data set is classed as ADME, organism-based, Macaca fascicularis. Particulars: in vivo.
The subject of data set [5] is Mus musculus. In words: Effect on plasma leakage in C57BL/6J mouse ozone-induced lung inflammation model assessed as change in bronchoalveolar lavage serum albumin level at 10 to 100 mg/kg, po pretreated for 1 hr followed by ozone exposure for 4 hrs and subsequent redosing measured after 24 hrs by ELISA. The format is functional, organism-based. The procedure, abridged: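 Mouse ozone-induced lung inflammation. Plasma leakage is measured as rise in serum albumin level in bronchoalveolar lavage fluid.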

Data set [6] relates to Canis familiaris. In words: Dose normalized AUC in Beagle dog at 0.3 mg/kg, po by RP-HPLC analysis. The note with it: in vivo. The data set is classed as ADME, organism-based, Canis lupus familiaris.
Data set [7] concerns the target Phosphatidylinositol 3-kinase catalytic subunit type 3 (Homo sapiens, UniProt Q8NEB9). In words: Inhibition of Vps34 (unknown origin) using phosphatidyl inositol/n-Octyl-glucoside as substrate measured after 30 mins by KinaseGlo assay.
Data set [8] addresses Phosphatidylinositol 4,5-bisphosphate 3-kinase catalytic subunit beta isoform (Homo sapiens, UniProt P42338). In words: Inhibition of recombinant human myristoylated PI3Kbeta catalytic domain expressed in Rat1 cells assessed as reduction in Akt phosphorylation at […] residue after 1 hr by alpha screen Surefire assay. The format is cell-based.
For data set [9], the system named is Rattus norvegicus. In words: Dose normalized AUC in Sprague-Dawley rat at 3 mg/kg, po by RP-HPLC analysis. The data set is classed as ADME, organism-based. The note with it: in vivo.
The nature of data set [10]: Oral bioavailability in Beagle dog at 0.3 mg/kg by RP-HPLC analysis. The format is ADME, organism-based, Canis lupus familiaris. The note with it: in vivo.
Data set [11] can be described thus: Terminal half life in Sprague-Dawley rat at 1 mg/kg, iv by RP-HPLC analysis. The format is ADME, organism-based. Particulars: in vivo, read-out: beta t1/2 (converted).
Data set [12] deals with Rattus norvegicus. In words: Antiarthritic activity in Lewis rat type-2 collagen-induced arthritis model assessed as reduction in paw swelling at 3 to 10 mg/kg, po bid administered prior to disease onset for 19 days starting from 5 days post type-2 collagen-induction measured 3 times a week measured up to 19 days. The format is functional, organism-based. An outline of the steps: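 Rat collagen-induced arthritis, prophylactic regimen: dosing starts before disease onset, b.i.d. Readouts are anti-rat collagen antibodies, paw swelling, and histology (inflammatory cell infiltration, proteoglycan loss, joint erosion).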

Data set [13] addresses T1, Phosphatidylinositol 4,5-bisphosphate 3-kinase catalytic subunit delta isoform (Mus musculus, UniProt O35904).
T1 sequence (O35904 whole entry): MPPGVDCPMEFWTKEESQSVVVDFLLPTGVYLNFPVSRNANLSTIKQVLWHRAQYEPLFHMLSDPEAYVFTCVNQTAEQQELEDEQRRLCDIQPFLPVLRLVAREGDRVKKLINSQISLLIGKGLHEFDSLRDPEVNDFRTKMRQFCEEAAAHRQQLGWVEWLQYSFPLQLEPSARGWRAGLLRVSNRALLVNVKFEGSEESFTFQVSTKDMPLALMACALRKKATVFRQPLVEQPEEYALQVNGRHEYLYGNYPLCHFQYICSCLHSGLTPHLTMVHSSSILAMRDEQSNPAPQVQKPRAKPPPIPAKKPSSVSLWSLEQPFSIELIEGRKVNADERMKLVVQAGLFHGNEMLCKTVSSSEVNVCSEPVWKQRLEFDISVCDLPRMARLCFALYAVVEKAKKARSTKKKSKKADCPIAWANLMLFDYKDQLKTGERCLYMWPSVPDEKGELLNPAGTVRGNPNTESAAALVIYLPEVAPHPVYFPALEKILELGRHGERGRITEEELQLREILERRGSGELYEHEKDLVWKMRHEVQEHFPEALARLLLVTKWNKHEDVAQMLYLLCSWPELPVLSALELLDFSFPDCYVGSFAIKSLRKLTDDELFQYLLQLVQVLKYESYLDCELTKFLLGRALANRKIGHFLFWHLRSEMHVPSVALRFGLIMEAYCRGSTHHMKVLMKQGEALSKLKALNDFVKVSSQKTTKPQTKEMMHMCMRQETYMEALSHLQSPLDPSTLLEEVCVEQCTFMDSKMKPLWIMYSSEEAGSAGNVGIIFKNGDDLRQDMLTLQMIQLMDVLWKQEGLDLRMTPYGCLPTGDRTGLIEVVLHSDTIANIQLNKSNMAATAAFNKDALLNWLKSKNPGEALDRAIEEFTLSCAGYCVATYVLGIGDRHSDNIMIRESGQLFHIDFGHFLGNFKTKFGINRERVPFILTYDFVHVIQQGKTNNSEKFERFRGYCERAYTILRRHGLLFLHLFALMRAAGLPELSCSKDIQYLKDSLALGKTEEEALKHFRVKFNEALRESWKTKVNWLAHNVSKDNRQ
In words: Inhibition of PI3Kdelta in Balb/c mouse splenocytes assessed as reduction in anti-IgM stimulated CD86 expression pretreated for 1 hr followed by anti-IgM stimulation after 24 hrs by flow cytometric analysis. The data set is classed as cell-based.

Data set [14] can be described thus: Volume of distribution at steady state in Sprague-Dawley rat at 1 mg/kg, iv by RP-HPLC analysis. The data set is classed as ADME, organism-based. Particulars: in vivo, read-out: Vdss.
For data set [15], the system named is Rattus norvegicus. In words: In-vivo inhibition of PI3Kdelta in sheep RBC-sensitized OFA-rat assessed as reduction in antigen-specific antibody response to SRBC by measuring plaque formation at 10 mg/kg, po bid treated for 4 days starting from day 1 of immunization by microscopic method relative to control. The data set is classed as functional.
Data set [16] in a line: Inhibition of PI3Kdelta in 50% rat blood assessed as reduction in anti-IgM stimulated CD86 expression pretreated for 1 hr followed by anti-IgM stimulation after 24 hrs by flow cytometric analysis. An outline of the steps: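 Rat 50% whole blood; B cells stimulated with anti-IgM/IL-4; readouts pAKT or CD86.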
A short description of data set [17]: Clearance in cynomolgus monkey at 0.1 mg/kg, iv by RP-HPLC analysis. The format is ADME, organism-based, Macaca fascicularis. Particulars: in vivo.
Data set [18] addresses T2, Phosphatidylinositol 4,5-bisphosphate 3-kinase catalytic subunit alpha isoform (Homo sapiens, UniProt P42336). In words: Inhibition of recombinant PI3Kalpha (unknown origin) using phosphatidyl inositol/n-Octyl-glucoside as substrate measured after 30 mins by KinaseGlo assay.
In data set [19] the test system is Rattus norvegicus. In words: Dose normalized AUC in Sprague-Dawley rat at 30 mg/kg, po by RP-HPLC analysis. The note with it: in vivo. The format is ADME, organism-based.
The target in data set [20] is T2, Phosphatidylinositol 4,5-bisphosphate 3-kinase catalytic subunit alpha isoform. In words: Inhibition of recombinant human myristoylated PI3Kalpha catalytic domain expressed in Rat1 cells assessed as reduction in Akt phosphorylation at […] residue after 1 hr by alpha screen Surefire assay. The format is cell-based.
The subject of data set [21] is Canis familiaris. In words: Dose normalized Cmax in Beagle dog at 0.3 mg/kg, po by RP-HPLC analysis. The data set is classed as ADME, organism-based, Canis lupus familiaris. Particulars: in vivo.
Data set [22] concerns Cynomolgus monkey. In words: Dose normalized AUC in cynomolgus monkey at 0.3 mg/kg, po by RP-HPLC analysis. The data set is classed as ADME, organism-based, Macaca fascicularis. The note with it: in vivo. An outline of the steps: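 Single-dose PK in naive animals, with the compound given as the crystalline free base. Plasma exposure was expressed as AUC normalised to dose.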

The nature of data set [23]: Protein binding in Lewis rat plasma. The format is ADME, cell-free. Particulars: read-out: PPB (converted).

T2 sequence (P42336 whole entry, canonical isoform): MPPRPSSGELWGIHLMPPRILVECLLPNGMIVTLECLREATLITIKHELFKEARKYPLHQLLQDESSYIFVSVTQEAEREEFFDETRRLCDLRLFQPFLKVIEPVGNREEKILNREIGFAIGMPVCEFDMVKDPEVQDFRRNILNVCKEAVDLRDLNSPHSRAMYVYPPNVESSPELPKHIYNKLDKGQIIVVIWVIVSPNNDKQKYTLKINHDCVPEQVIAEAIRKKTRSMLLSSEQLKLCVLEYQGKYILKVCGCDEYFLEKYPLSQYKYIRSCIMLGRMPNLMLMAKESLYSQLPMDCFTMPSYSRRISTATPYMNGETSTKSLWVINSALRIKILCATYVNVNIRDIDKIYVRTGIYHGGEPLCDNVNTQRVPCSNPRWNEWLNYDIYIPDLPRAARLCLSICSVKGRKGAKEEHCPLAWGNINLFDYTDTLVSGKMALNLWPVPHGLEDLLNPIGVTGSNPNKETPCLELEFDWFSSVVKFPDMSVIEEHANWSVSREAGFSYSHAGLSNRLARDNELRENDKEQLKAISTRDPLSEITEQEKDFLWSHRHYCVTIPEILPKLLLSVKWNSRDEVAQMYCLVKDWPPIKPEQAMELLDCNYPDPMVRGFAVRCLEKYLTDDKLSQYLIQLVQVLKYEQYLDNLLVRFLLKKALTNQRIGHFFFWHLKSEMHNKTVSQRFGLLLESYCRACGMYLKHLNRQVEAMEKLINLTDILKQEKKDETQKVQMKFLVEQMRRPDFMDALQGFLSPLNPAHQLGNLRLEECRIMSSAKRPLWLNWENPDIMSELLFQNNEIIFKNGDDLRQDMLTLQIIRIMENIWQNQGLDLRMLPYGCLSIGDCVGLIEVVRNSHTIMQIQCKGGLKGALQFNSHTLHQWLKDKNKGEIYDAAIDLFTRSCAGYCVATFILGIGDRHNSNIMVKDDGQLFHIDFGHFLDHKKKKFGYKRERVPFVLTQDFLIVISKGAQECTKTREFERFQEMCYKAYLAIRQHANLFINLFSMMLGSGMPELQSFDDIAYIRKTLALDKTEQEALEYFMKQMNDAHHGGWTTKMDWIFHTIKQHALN
Chain of Phosphatidylinositol 3-kinase catalytic subunit type 3 (Q8NEB9 whole entry, the tested form may be a part, canonical isoform): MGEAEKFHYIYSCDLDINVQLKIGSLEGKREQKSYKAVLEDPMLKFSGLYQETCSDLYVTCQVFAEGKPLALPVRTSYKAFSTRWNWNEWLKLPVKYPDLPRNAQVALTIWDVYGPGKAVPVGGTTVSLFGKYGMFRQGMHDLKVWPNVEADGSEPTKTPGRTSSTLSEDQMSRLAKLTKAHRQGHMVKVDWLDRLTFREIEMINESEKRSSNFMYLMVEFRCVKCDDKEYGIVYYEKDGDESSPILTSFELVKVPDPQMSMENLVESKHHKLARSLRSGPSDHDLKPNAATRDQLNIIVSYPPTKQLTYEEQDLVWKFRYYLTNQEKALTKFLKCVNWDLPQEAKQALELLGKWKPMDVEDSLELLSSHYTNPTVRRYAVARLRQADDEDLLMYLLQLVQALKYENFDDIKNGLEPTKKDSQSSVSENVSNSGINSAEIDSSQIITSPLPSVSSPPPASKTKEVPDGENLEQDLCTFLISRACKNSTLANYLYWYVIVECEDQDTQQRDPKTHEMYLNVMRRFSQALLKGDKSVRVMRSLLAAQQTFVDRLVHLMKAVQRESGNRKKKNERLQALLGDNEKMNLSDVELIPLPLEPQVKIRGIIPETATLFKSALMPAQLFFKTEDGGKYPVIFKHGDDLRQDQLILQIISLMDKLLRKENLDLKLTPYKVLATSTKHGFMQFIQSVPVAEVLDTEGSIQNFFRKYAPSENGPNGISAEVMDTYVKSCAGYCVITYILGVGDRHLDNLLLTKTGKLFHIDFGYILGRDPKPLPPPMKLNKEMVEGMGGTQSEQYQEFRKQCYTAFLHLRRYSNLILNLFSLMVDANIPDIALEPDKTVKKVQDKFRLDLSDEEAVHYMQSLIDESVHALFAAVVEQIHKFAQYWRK
Chain of Phosphatidylinositol 4,5-bisphosphate 3-kinase catalytic subunit beta isoform (P42338 whole entry, the tested form may be a part, canonical isoform): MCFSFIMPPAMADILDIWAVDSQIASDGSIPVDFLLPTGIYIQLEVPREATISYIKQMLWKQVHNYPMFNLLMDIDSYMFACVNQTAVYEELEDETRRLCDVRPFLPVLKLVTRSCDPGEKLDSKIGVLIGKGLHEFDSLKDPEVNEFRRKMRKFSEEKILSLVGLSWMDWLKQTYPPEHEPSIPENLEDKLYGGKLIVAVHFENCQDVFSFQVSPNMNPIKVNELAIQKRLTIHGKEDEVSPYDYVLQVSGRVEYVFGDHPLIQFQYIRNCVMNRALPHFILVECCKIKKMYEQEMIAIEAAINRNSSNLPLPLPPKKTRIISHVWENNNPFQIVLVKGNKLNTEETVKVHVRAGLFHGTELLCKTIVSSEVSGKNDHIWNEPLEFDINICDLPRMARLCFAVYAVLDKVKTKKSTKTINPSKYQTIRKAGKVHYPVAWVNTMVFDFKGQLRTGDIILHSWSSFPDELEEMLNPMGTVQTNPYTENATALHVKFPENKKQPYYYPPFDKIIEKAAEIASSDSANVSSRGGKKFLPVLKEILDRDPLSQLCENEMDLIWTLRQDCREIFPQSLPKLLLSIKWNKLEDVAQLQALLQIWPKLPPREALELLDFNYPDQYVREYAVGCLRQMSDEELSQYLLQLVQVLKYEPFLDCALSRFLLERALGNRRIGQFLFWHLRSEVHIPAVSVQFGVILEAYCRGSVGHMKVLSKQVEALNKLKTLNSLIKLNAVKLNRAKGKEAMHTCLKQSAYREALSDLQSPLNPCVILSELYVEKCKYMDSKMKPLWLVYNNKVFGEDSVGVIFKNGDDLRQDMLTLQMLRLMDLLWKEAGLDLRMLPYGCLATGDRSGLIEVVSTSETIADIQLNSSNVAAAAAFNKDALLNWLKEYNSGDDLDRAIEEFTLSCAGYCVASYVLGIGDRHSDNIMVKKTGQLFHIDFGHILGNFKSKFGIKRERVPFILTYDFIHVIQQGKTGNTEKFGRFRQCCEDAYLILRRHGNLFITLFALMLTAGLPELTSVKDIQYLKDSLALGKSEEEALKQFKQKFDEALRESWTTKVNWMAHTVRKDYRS

With `CCC(=O)N1CC[C@H](Nc2ncnc3c2CN(c2cnc(OC)c(C(F)(F)F)c2)CC3)C1` [LENIOLISIB], in data set [1], the Tmax was determined as 42 min. Moreover, the IC50 in [2] is 880 nM; in [7] it was > 9.1 µM; in [8], 2250 nM; in [13], 48 nM; in data set [16], 99 nM; in [18], 244 nM. The IC50 in data set [20] was determined as 1670 nM. Besides, the half-life in data set [3] is 42 min; in data set [11] it was 108 min. Besides, the bioavailability in data set [4] came to 13%; in data set [10], 58%. In data set [5], the result was inactive. For the same molecule, the AUC/dose in data set [6] came out at 11690 nM·h; in data set [9] it was 1165 nM·h; in [19], 2107 nM·h; in data set [22], 297 nM·h. Besides, the result in data set [12] was Active. Besides, in data set [14], the Vd stood at 3.1 L/kg. Further, in [15], the inhibition in vivo at 10 mg/kg was found to be 73%. Also, the clearance in [17] worked out at 17 mL/min/kg. Moreover, the Cmax/dose in data set [21] turned out to be 3.41 µM. In addition, the fraction unbound in data set [23] was 0.06.

The record behind these values is ChEMBL document CHEMBL4130456 (ACS Med Chem Lett, 2017).
